An excerpt weighted towards active compounds, which were near 4.3% of everything screened.
TAAR1 antagonist: antagonists of human TAAR1; Q96RJ0; CHO RD-HGA16 TAAR1, Fluo-8 calcium fluorescence, antagonist; inhibition, % at 3 µM; hit rate 1.5% among 360,000; AID 624466;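 active means inhibition above a per-plate cutoff, the mean inhibition of test compounds on that plate plus 3 SD, cut at about 49% in these data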;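 further: 0% = DMSO plus EC80 beta-PEA response and 100% = DMSO alone without agonist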
Target sequence (Q96RJ0 whole entry, looked up): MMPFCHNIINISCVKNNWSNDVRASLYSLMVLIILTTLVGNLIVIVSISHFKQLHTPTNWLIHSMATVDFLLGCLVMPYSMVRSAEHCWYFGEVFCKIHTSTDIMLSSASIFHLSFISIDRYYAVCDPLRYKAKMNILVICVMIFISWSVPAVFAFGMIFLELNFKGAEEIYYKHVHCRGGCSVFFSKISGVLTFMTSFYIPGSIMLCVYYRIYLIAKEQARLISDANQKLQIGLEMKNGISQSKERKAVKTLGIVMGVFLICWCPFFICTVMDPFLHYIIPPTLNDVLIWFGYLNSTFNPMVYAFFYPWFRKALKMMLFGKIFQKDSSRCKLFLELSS
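Assay system: CHO-derived RD-HGA16 cells stably expressing human TAAR1 plus Gα16. Timing: 140 s kinetic read after compound, 140 s after agonist. Technique: kinetic Fluo-8 calcium fluorescence measurement. Measure: % inhibition of agonist calcium response.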
TAAR1 agonist: agonists of human TAAR1; Q96RJ0; CHO RD-HGA16 TAAR1, Fluo-8 calcium fluorescence; vehicle wells 0%, saturating PEA agonist 100%; activation, % at 3 µM; hit rate 0.99% among 360,000;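 active means activation above the mean activation of all test compounds in the run plus 3 SD, cut at about 38% in these data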
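Assay system – CHO-derived RD-HGA16 cells with stable Gα16 and human TAAR1 · Compound dosing – one-point dosing at 3 µM (nominal) · Incubation – 17-24 h seeding, 75 min 37 °C dye, 30 min RT · Measured by – kinetic Fluo-8 calcium fluorescence · Control set – DMSO vehicle as 0%, PEA at EC100 as 100% · Repeats – single well for each compound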
OX1R antag-1: blocks the human orexin 1 receptor; CHO/OX1R cells, Fluo-8 calcium fluorescence, orexin A; inhibition, % at 5 µM; O43613; hit rate 0.43% among 330,000;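 active means inhibition above its plate's threshold, mean inhibition of all tested compounds on the plate plus 3 SD, cut at about 37% in these data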;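 further: 0% = orexin A challenge wells and 100% = SB-334867-A antagonist wells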
OX1R antag-2: antagonists of human orexin 1 receptor (OX1R); O43613; OX1R-expressing cells, FRET antagonist read-out; inhibition, % at 6.6 µM; hit rate 1.8% among 330,000; AID 485270; in the data active means inhibition mostly above about 38%, no sharp cut-off; inactive means mostly below about 40%;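 further: 0% = agonist challenge alone and 100% = reference antagonist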
GalR3 antagonist: antagonists of human GalR3 | O60755 | HEK293 GalR3-CNG cAMP membrane potential fluorescence; galR3 body fused to GalR1 C-terminus | inhibition, % at 3 µM | hit rate 0.44% among 360,000 | AID 651719;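 active means inhibition above the screen-wide average plus 3 SD, cut at about 13% in these data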;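 further: forskolin and galanin both at EC90 stimulate the cells; cAMP rise reported by CNG channel membrane potential dye signal; 0% = forskolin plus galanin with DMSO and 100% = forskolin alone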
CHO parental Ca: counter-screen: ATP calcium response change in parental CHO cells | parental CHO-K1, ATP-induced calcium, Fluo-8 fluorescence | inhibition, % at 5.6 µM | hit rate 0.63% among 330,000 | AID 463079;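 active means inhibition above that plate's mean sample inhibition plus 3 SD, cut at about 26% in these data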;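 further: 0% = ATP-challenged DMSO wells and 100% = DMSO wells without ATP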
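Test system: untransfected parental CHO cell line; also added: ATP stimulus; dosing: 5.6 µM, single dose; signal: calcium-sensitive Fluo-8 fluorescence; measure: percent inhibition of ATP-evoked calcium rise, normalized to controls; benchmarks: low control ATP plus DMSO, high control DMSO only; replication: one well per compound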
nonsel antag count: counter-screen for TAAR1 antagonists: nonselective antagonists; shares compounds with TAAR1 antagonist; counterscreen cell line, calcium fluorescence, antagonist mode; inhibition, % at 3 µM; hit rate 77% among 2,400; in the data active means inhibition above about 22%;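 further: CHO-Ga16 host cells stimulated with ATP at an EC80 level; 0% = agonist EC80 plus vehicle and 100% = vehicle without agonist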
TAAR1 antag conf: human TAAR1 antagonism, confirmed; shares compounds with TAAR1 antagonist; TAAR1-expressing cells, fluorescence antagonist read-out; inhibition, % at 3 µM; hit rate 40% among 2,400; in the data active means inhibition above about 49%;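 further: CHO-Ga16 host cells challenged with agonist PEA near its EC80; 0% = agonist at EC80 plus vehicle and 100% = vehicle with no agonist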
Ga16 ag counter: nonselective Ga16 agonism, counter-screen; hit rate 18% among 2,400; shares compounds with TAAR1 antagonist; activation, % at 3 µM; Ga16-expressing cells, calcium fluorescence, agonist counterscreen; in the data active means activation above about 12%;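 further: 0% = vehicle wells and 100% = saturating stimulus response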
TAAR1 ag count: counter-screen for human TAAR1 antagonists: TAAR1 agonists. shares compounds with TAAR1 antagonist. hTAAR1 cell line, fluorescence activation, agonist mode. activation, % at 3 µM. hit rate 2% among 2,400; in the data active means activation above about 37%;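 further: CHO cells stably expressing TAAR1 with calcium dye readout; 0% = DMSO vehicle and 100% = full agonist response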
The depositor's hits bear a star; . = not tested or not shown.

SMILES	TAAR1 antagonist	TAAR1 agonist	OX1R antag-1	OX1R antag-2	GalR3 antagonist	CHO parental Ca	nonsel antag count	TAAR1 antag conf	Ga16 ag counter	TAAR1 ag count
CC(C)CCn1c(N)c(C(=O)OCC2CCCO2)c2nc3ccccc3nc21 (stereo not drawn)	8	6	6	53	-1	4	.	.	.	.
O=C1NC(=O)C(Cc2ccccc2)(Cc2ccccc2)C(=O)N1Cc1ccccc1	60*	0	.	.	-6	.	13	35	1	4
Cc1nc2ccccc2c(=O)n1-c1ccc(-c2ccccc2)cc1	50*	12	-38	11	-14	-13	23*	48	6	10
CCC(c1nnnn1Cc1ccccc1)N1CCC(n2c(=O)[nH]c3ccccc32)CC1 (stereo not drawn)	72*	24	.	.	-8	.	35*	56*	11	14
COC(=O)C1=C(c2ccc(F)cc2OCc2ccccc2)C[C@@H]2CC[C@H]1N2C(=O)NCc1cccc(C(F)(F)F)c1	39	9	25	22	-3	-17	.	.	.	.
COC(=O)C1=C(c2ccc(C(C)=O)cc2)C[C@@H]2CC[C@H]1N2C(=O)N1CCC(C)CC1	-2	0	-5	21	-6	-15	.	.	.	.
CCC(=NCCc1c[nH]c2ccccc12)c1c(O)n(-c2ccc(C)cc2)c(=O)[nH]c1=O	-2	6	-22	7	-2	-9	.	.	.	.
CCC1(CCO)C(=O)NC(=S)NC1=O	6	0	.	.	-5	.	.	.	.	.
CCC(=O)N1CCN(CCN=Cc2c(O)n(C)c(=O)n(C)c2=O)CC1	22	9	-12	6	-3	-12	.	.	.	.
COC(=O)C1=C(c2ccc(F)cc2OCc2ccccc2)C[C@@H]2CC[C@H]1N2C(=O)NCc1cccc(OC)c1	74*	11	19	15	-2	-30	29*	42	4	1
CCCCn1nnnc1C(CCc1ccccc1)N1CCC(n2c(=O)[nH]c3ccccc32)CC1 (stereo not drawn)	67*	11	.	.	-8	.	19	45	7	27
O=C(O)C1(Br)CC12c1ccccc1-c1ccccc12 (stereo not drawn)	-9	0	.	.	-5	.	.	.	.	.
CC(=O)C1CCC2C3CCC4CC(O)CCC4(C)C3C(=O)CC12C (stereo not drawn)	-13	3	.	.	-3	.	.	.	.	.
COc1ccc(-n2c(/C=C/c3ccc(O)cc3)nc3ccccc3c2=O)cc1	66*	8	-15	28	-3	-6	30*	29	5	3
CCCCn1nnnc1C(CCSC)N1CCC(n2c(=O)[nH]c3ccccc32)CC1 (stereo not drawn)	65*	17	.	.	-7	.	29*	54*	10	27
O=C(Nc1nccs1)C(Cl)(Cl)Cl	11	10	-13	7	-7	-8	.	.	.	.
N#CC1c2ccccc2-n2nncc2CN1S(=O)(=O)c1cc(Cl)cc(Cl)c1 (stereo not drawn)	-15	1	.	.	-7	.	.	.	.	.
CCCCn1nnnc1C(C1CC1)N1CCC(n2c(=O)[nH]c3ccccc32)CC1 (stereo not drawn)	73*	15	.	.	-7	.	24*	45	10	20
O=c1[nH]c2ccccc2n1C1CCN(C(c2ccnc3ccccc23)c2nnnn2-c2ccc3c(c2)OCCO3)CC1 (stereo not drawn)	66*	18	.	.	-1	.	11	48	13*	48*

Screening results (PubChem BioAssay)
